{
  "source": "ChEMBL document CHEMBL1123252",
  "about": "“Design and synthesis of potent and specific renin inhibitors containing difluorostatine, difluorostatone, and related analogues” (J Med Chem, 1986)",
  "note": "pIC50: −log10 of the molar value. Where a SMILES comes first, the peptide text is derived from it. [ ]: non-standard residue; d: D form. The star is where a group is joined. Ala(2H-imidazol-2-yl) = N[C@@H](CC1N=CC=N1)C(=O)O; Sta = CC(C)C[C@H](N)[C@@H](O)CC(=O)O; NHCH2(2-pyridyl) = c1ccc(CN*)nc1; Boc = CC(C)(C)OC(=O)*",
  "data": [
    {"target": "T1, Renin (Homo sapiens, UniProt P00797)", "T1 sequence (P00797 whole entry)": "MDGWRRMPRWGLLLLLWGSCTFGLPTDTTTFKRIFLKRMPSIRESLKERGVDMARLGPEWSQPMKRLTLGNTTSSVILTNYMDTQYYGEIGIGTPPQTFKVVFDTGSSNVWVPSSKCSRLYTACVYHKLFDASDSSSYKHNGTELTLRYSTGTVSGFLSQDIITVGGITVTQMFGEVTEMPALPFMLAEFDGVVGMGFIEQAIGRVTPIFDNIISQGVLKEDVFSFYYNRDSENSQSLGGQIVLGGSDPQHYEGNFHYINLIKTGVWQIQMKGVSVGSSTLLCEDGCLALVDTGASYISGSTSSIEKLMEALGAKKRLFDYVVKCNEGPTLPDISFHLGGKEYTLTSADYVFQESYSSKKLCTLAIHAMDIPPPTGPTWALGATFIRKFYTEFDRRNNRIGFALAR", "assay": "Inhibition of human plasma renin", "format": "cell-free", "how_it_was_run": "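Lyophilized human plasma with 0.1% EDTA, plus phenylmethanesulfonyl fluoride and maleate buffer pH 6.0. Inhibitor given in 1% Tween 80 in water. Angiotensin I generated over 90 min at 37 °C and measured by radioimmunoassay kit. Percent inhibition taken versus control tubes. IC50 estimated graphically from 3-4 concentrations on semilog plot.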", "values": [
      {"smiles": "CC[C@H](C)[C@H](NC(=O)C(F)(F)C(=O)[C@H](CC(C)C)NC(=O)[C@H](CC1N=CC=N1)NC(=O)[C@H](Cc1ccccc1)NC(=O)OC(C)(C)C)C(=O)NCc1ccccn1", "pIC50": 9.28},
      {"smiles": "CC[C@H](C)[C@H](NC(=O)CC(=O)[C@H](CC(C)C)NC(=O)[C@H](CC1N=CC=N1)NC(=O)[C@H](Cc1ccccc1)NC(=O)OC(C)(C)C)C(=O)NCc1ccccn1", "pIC50": 7.47},
      {"smiles": "CC[C@H](C)[C@H](NC(=O)C(F)(F)[C@H](O)[C@H](CC(C)C)NC(=O)[C@H](CC1N=CC=N1)NC(=O)[C@H](Cc1ccccc1)NC(=O)OC(C)(C)C)C(=O)NCc1ccccn1", "pIC50": 7.92},
      {"smiles": "CC[C@H](C)[C@H](NC(=O)C(F)(F)[C@H](O)[C@H](CC1CCCCC1)NC(=O)[C@H](CC1N=CC=N1)NC(=O)[C@H](Cc1ccccc1)NC(=O)OC(C)(C)C)C(=O)NCc1ccccn1", "pIC50": 9.24},
      {"smiles": "CC[C@H](C)[C@H](NC(=O)C(F)(F)[C@@H](O)[C@H](CC(C)C)NC(=O)[C@H](CC1N=CC=N1)NC(=O)[C@H](Cc1ccccc1)NC(=O)OC(C)(C)C)C(=O)NCc1ccccn1", "pIC50": 6.14},
      {"smiles": "CC[C@H](C)[C@H](NC(=O)C(F)(F)[C@H](O)[C@H](Cc1ccccc1)NC(=O)[C@H](CC1N=CC=N1)NC(=O)[C@H](Cc1ccccc1)NC(=O)OC(C)(C)C)C(=O)NCc1ccccn1", "pIC50": 7.89},
      {"smiles": "CC[C@H](C)[C@H](NC(=O)C(F)(F)C(=O)[C@H](CC1CCCCC1)NC(=O)[C@H](CC1N=CC=N1)NC(=O)[C@H](Cc1ccccc1)NC(=O)OC(C)(C)C)C(=O)NCc1ccccn1", "pIC50": 8.60},
      {"smiles": "CC[C@H](C)[C@H](NC(=O)C(F)(F)C(=O)[C@H](Cc1ccccc1)NC(=O)[C@H](CC1N=CC=N1)NC(=O)[C@H](Cc1ccccc1)NC(=O)OC(C)(C)C)C(=O)NCc1ccccn1", "pIC50": 8.89},
      {"smiles": "CC[C@H](C)[C@H](NC(=O)C[C@H](O)[C@H](CC(C)C)NC(=O)[C@H](CC1N=CC=N1)NC(=O)[C@H](Cc1ccccc1)NC(=O)OC(C)(C)C)C(=O)NCc1ccccn1", "note": "(Boc-F[Ala(2H-imidazol-2-yl)][Sta]I-{NHCH2(2-pyridyl)})", "pIC50": 8.77}
    ]}
  ]
}
